Assays:
Mus musculus [1] = test: Toxicity in mouse L1210 cells allografted mouse at 70 mg/kg, ip qd for 9 days; assay type: organism-based; set-up: dose 70 mg/kg, route intraperitoneal; details: in vivo, 216 h
How it was run: (§1)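 Groups of five to ten mice were inoculated ip with about 10^6 L1210 cells and dosed once daily for 9 consecutive days beginning 24 h post-implantation. Toxicity was taken as the average body weight change at the end of drug treatment.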

L1210 [2] = test: Antitumor activity against mouse L1210 cells allografted mouse assessed as host survival at 90 mg/kg, ip qd for 9 days relative to control; assay type: functional; details: route intraperitoneal
How it was run: (§2)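 NCI protocol: groups of five to ten mice inoculated ip with approximately 10^6 P-388 or L1210 cells. Drug given over a range of dose levels starting 24 h after implantation, once daily for 9 consecutive days. Survival expressed as %T/C = (average survival of treated)/(average survival of control) × 100.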

Mus musculus [3] = test: Toxicity in mouse P388 cells allografted mouse at 60 mg/kg, ip qd for 9 days; assay type: organism-based; set-up: dose 60 mg/kg, route intraperitoneal; details: in vivo, 216 h
How it was run: (§3)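 NCI protocol. Groups of five to ten mice were inoculated intraperitoneally with about 10^6 tumor cells. Drug was given ip once daily for 9 consecutive days, starting 24 h after tumor implantation, over a range of dose levels. Toxicity was read as the average body weight change at the end of drug treatment.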

P388 [4] = test: Antitumor activity against mouse P388 cells allografted mouse assessed as host survival at 40 mg/kg, ip qd for 9 days relative to control; assay type: functional; details: route intraperitoneal; how it was run: as §2
Mus musculus [5] = test: Toxicity in mouse L1210 cells allografted mouse at 90 mg/kg, ip qd for 9 days; assay type: organism-based; set-up: dose 90 mg/kg, route intraperitoneal; details: in vivo, 216 h; how it was run: as §3
Mus musculus [6] = test: Toxicity in mouse P388 cells allografted mouse at 40 mg/kg, ip qd for 9 days; assay type: organism-based; set-up: dose 40 mg/kg, route intraperitoneal; details: in vivo, 216 h; how it was run: as §3
Mus musculus [7] = test: Toxicity in mouse L1210 cells allografted mouse at 80 mg/kg, ip qd for 9 days; assay type: organism-based; set-up: dose 80 mg/kg, route intraperitoneal; details: in vivo, 216 h; how it was run: as §3
[8] = Binding affinity to synthetic melanin at 5.8 mg/100 mL after 15 mins by UV-spectroscopic analysis; assay type: physicochemical; details: 0.25 h
How it was run: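 Synthetic melanin was made from DL-Dopa with tyrosinase in 0.1 M phosphate pH 6.6 at 37 °C for 4 h. Melanin suspension (1.1 mg dry weight) was mixed with phosphate buffer (0.05 M, pH 6.4, 5% Me2SO), water, and 1 mL of drug solution (5.8 mg/100 mL). The mixture was shaken 15 min at room temperature and filtered. Unbound drug in the filtrate was measured by UV against a drug-free blank.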

P388 [9] = test: Antitumor activity against mouse P388 cells allografted mouse assessed as host survival at 60 mg/kg, ip qd for 9 days relative to control; assay type: functional; details: route intraperitoneal; how it was run: as §2
L1210 [10] = test: Antitumor activity against mouse L1210 cells allografted mouse assessed as host survival at 80 mg/kg, ip qd for 9 days relative to control; assay type: functional; details: route intraperitoneal; how it was run: as §2
P388 [11] = test: Antitumor activity against mouse P388 cells allografted mouse assessed as host survival at 80 mg/kg, ip qd for 9 days relative to control; assay type: functional; details: route intraperitoneal; how it was run: as §2
L1210 [12] = test: Antitumor activity against mouse L1210 cells allografted mouse assessed as host survival at 70 mg/kg, ip qd for 9 days relative to control; assay type: functional; details: route intraperitoneal; how it was run: as §2
Mus musculus [13] = test: Toxicity in mouse P388 cells allografted mouse at 80 mg/kg, ip qd for 9 days; assay type: organism-based; set-up: dose 80 mg/kg, route intraperitoneal; details: in vivo, 216 h; how it was run: as §3
Mus musculus [14] = test: Toxicity in mouse L1210 cells allografted mouse at 60 mg/kg, ip qd for 9 days; assay type: organism-based; set-up: dose 60 mg/kg, route intraperitoneal; details: in vivo, 216 h; how it was run: as §1
P388 [15] = test: Antitumor activity against mouse P388 cells allografted mouse assessed as host survival at 20 mg/kg, ip qd for 9 days relative to control; assay type: functional; details: route intraperitoneal; how it was run: as §2
Mus musculus [16] = test: Toxicity in mouse L1210 cells allografted mouse at 50 mg/kg, ip qd for 9 days; assay type: organism-based; set-up: dose 50 mg/kg, route intraperitoneal; details: in vivo, 216 h; how it was run: as §1
L1210 [17] = test: Antitumor activity against mouse L1210 cells allografted mouse assessed as host survival at 60 mg/kg, ip qd for 9 days relative to control; assay type: functional; details: route intraperitoneal; how it was run: as §2
Mus musculus [18] = test: Toxicity in mouse P388 cells allografted mouse at 20 mg/kg, ip qd for 9 days; assay type: organism-based; set-up: dose 20 mg/kg, route intraperitoneal; details: in vivo, 216 h; how it was run: as §3
L1210 [19] = test: Antitumor activity against mouse L1210 cells allografted mouse assessed as host survival at 50 mg/kg, ip qd for 9 days relative to control; assay type: functional; details: route intraperitoneal; how it was run: as §2
L1210 [20] = test: Antitumor activity against mouse L1210 cells allografted mouse assessed as host survival at 40 mg/kg, ip qd for 9 days relative to control; assay type: functional; details: route intraperitoneal; how it was run: as §2
Mus musculus [21] = test: Toxicity in mouse P388 cells allografted mouse at 50 mg/kg, ip qd for 9 days; assay type: organism-based; set-up: dose 50 mg/kg, route intraperitoneal; details: in vivo, 216 h; how it was run: as §3
P388 [22] = test: Antitumor activity against mouse P388 cells allografted mouse assessed as host survival at 50 mg/kg, ip qd for 9 days relative to control; assay type: functional; details: route intraperitoneal; how it was run: as §2
Mus musculus [23] = test: Toxicity in mouse L1210 cells allografted mouse at 40 mg/kg, ip qd for 9 days; assay type: organism-based; set-up: dose 40 mg/kg, route intraperitoneal; details: in vivo, 216 h; how it was run: as §1
P388 [24] = test: Antitumor activity against mouse P388 cells allografted mouse assessed as host survival at 30 mg/kg, ip qd for 9 days relative to control; assay type: functional; details: route intraperitoneal; how it was run: as §2
Mus musculus [25] = test: Toxicity in mouse L1210 cells allografted mouse at 30 mg/kg, ip qd for 9 days; assay type: organism-based; set-up: dose 30 mg/kg, route intraperitoneal; details: in vivo, 216 h; how it was run: as §1
L1210 [26] = test: Antitumor activity against mouse L1210 cells allografted mouse assessed as host survival at 30 mg/kg, ip qd for 9 days relative to control; assay type: functional; details: route intraperitoneal; how it was run: as §2
Mus musculus [27] = test: Toxicity in mouse P388 cells allografted mouse at 30 mg/kg, ip qd for 9 days; assay type: organism-based; set-up: dose 30 mg/kg, route intraperitoneal; details: in vivo, 216 h; how it was run: as §3
Mus musculus [28] = test: Toxicity in mouse P388 cells allografted mouse at 10 mg/kg, ip qd for 9 days; assay type: organism-based; set-up: dose 10 mg/kg, route intraperitoneal; details: in vivo, 216 h; how it was run: as §3
P388 [29] = test: Antitumor activity against mouse P388 cells allografted mouse assessed as host survival at 10 mg/kg, ip qd for 9 days relative to control; assay type: functional; details: route intraperitoneal; how it was run: as §2
Mus musculus [30] = test: Toxicity in mouse L1210 cells allografted mouse at 20 mg/kg, ip qd for 9 days; assay type: organism-based; set-up: dose 20 mg/kg, route intraperitoneal; details: in vivo, 216 h; how it was run: as §1
L1210 [31] = test: Antitumor activity against mouse L1210 cells allografted mouse assessed as host survival at 20 mg/kg, ip qd for 9 days relative to control; assay type: functional; details: route intraperitoneal; how it was run: as §2

Row | Compound | Activity (Mus musculus [3]) [%] | T/C (P388 [4]) [%] | Activity (Mus musculus [6]) [%] | Activity [8] [%] | T/C (P388 [9]) [%] | T/C (P388 [15]) [%] | Activity (Mus musculus [18]) [%] | T/C (L1210 [20]) [%] | Activity (Mus musculus [21]) [%] | T/C (P388 [22]) [%] | Activity (Mus musculus [23]) [%] | T/C (P388 [24]) [%] | Activity (Mus musculus [25]) [%] | T/C (L1210 [26]) [%] | Activity (Mus musculus [27]) [%] | other results
1 | CN(C)/N=N\c1ccnc2ccc(I)cc12 | 2.6 | 117 | 10.5 | 60.6 | 133 |  |  |  |  |  |  |  |  |  |  | Activity (Mus musculus [1]): -23.8%; T/C (L1210 [2]): 158%; Activity (Mus musculus [5]): -6.4%; Activity (Mus musculus [7]): -8.2%; T/C (L1210 [10]): 160%; T/C (P388 [11]): 123%; T/C (L1210 [12]): 148%; Activity (Mus musculus [13]): 7.1%
2 | CN(C)/N=N\c1ccnc2cc(I)ccc12 | -5.2 | 130 | 5.7 |  | 127 | 117 | 10.8 |  |  |  |  |  |  |  |  | Activity (Mus musculus [14]): 2.9%; Activity (Mus musculus [16]): 4.9%; T/C (L1210 [17]): 131%; T/C (L1210 [19]): 107%
3 | CN(C)/N=N\c1ccnc2ccc(Br)cc12 |  | 111 | -3.5 | 55.3 |  | 123 | 18 | 154 | -8.9 | 131 | -5.8 | 127 | -1 | 150 |  | 
4 | CN(C)/N=N\c1ccnc2cc(Br)ccc12 |  | 133 | -8.9 | 57.3 |  |  |  | 141 | -15.1 | 125 | -2.8 | 133 | 10 | 129 | -2.4 | 
5 | CN(C)/N=N\c1ccnc2ccc(Cl)cc12 |  |  |  | 41 |  | 139 | 0.8 |  |  |  |  | 137 | -10 | 156 | -12.9 | Activity (Mus musculus [28]): -3.1%; T/C (P388 [29]): 129%; Activity (Mus musculus [30]): 1%; T/C (L1210 [31]): 146%
